From ChEMBL document CHEMBL1141626, “Thiosemicarbazones active against Clostridium difficile” (2008)

Assays:
Assay type in all cases: functional
Clostridioides difficile [1] = assay: Antimicrobial activity against Clostridium difficile Z229 after 48 hrs
In short: (§1)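 Anaerobes incubated in an anaerobic cabinet for broth MIC determination. Drug-free incubations of the same organisms served as controls. Value is the minimum inhibitory concentration.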

Clostridioides difficile [2] = assay: Antimicrobial activity against Clostridium difficile Z161 after 48 hrs; in short: as §1
[3] = test system: Staphylococcus epidermidis; assay: Antimicrobial activity against Staphylococcus epidermidis 10 after 24 hrs
In short: (§2)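 MIC by dilution in nutrient broth. Anaerobic organisms were incubated in an anaerobic cabinet. Controls were the same organisms incubated without test compound.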

Clostridioides difficile [4] = assay: Antimicrobial activity against Clostridium difficile Z179 after 48 hrs; in short: as §1
Clostridioides difficile [5] = assay: Antimicrobial activity against Clostridium difficile Z173 after 48 hrs; in short: as §1
[6] = test system: Staphylococcus epidermidis; assay: Antimicrobial activity against Staphylococcus epidermidis 7A after 24 hrs; in short: as §2
Clostridioides difficile [7] = assay: Antimicrobial activity against Clostridium difficile Z175 after 48 hrs; in short: as §1
Clostridioides difficile [8] = assay: Antimicrobial activity against Clostridium difficile Z1580 after 48 hrs; in short: as §1
Clostridioides difficile [9] = assay: Antimicrobial activity against Clostridium difficile Z166 after 48 hrs; in short: as §1
Staphylococcus aureus [10] = assay: Antimicrobial activity against methicillin-resistant Staphylococcus aureus B3 after 24 hrs; in short: as §2
Clostridioides difficile [11] = assay: Antimicrobial activity against Clostridium difficile Z1579 after 48 hrs; in short: as §1
Staphylococcus aureus [12] = assay: Antimicrobial activity against methicillin-resistant Staphylococcus aureus A3 after 24 hrs; in short: as §2
Staphylococcus aureus [13] = assay: Antimicrobial activity against Staphylococcus aureus T1 after 24 hrs; in short: as §2
Acinetobacter sp. [14] = assay: Antimicrobial activity against Acinetobacter sp.5
[15] = test system: Staphylococcus epidermidis; assay: Antimicrobial activity against Staphylococcus epidermidis 9 after 24 hrs; in short: as §2
Cutibacterium acnes [16] = assay: Antimicrobial activity against Propionibacterium acnes C3 after 48 hrs; in short: as §2
Clostridioides difficile [17] = assay: Antimicrobial activity against Clostridium difficile Z169 after 48 hrs; in short: as §1
Clostridioides difficile [18] = assay: Antimicrobial activity against Clostridium difficile Z176 after 48 hrs; in short: as §1
Clostridioides difficile [19] = assay: Antimicrobial activity against Clostridium difficile Z1577 after 48 hrs; in short: as §1
Staphylococcus aureus [20] = assay: Antimicrobial activity against methicillin-resistant Staphylococcus aureus C1 after 24 hrs; in short: as §2
Clostridioides difficile [21] = assay: Antimicrobial activity against Clostridium difficile Z172 after 48 hrs; in short: as §1
Staphylococcus aureus [22] = assay: Antimicrobial activity against methicillin-sensitive Staphylococcus aureus A2 after 24 hrs; in short: as §2
Clostridioides difficile [23] = assay: Antimicrobial activity against Clostridium difficile Z1578 after 48 hrs; in short: as §1
Clostridioides difficile [24] = assay: Antimicrobial activity against Clostridium difficile Z159 after 48 hrs; in short: as §1
Clostridioides difficile [25] = assay: Antimicrobial activity against Clostridium difficile NCTC 11204 after 48 hrs; conditions: NCTC 11204, 48 h; in short: as §1
Cutibacterium acnes [26] = assay: Antimicrobial activity against Propionibacterium acnes NCTC 737 after 48 hrs; conditions: NCTC 737, 48 h; in short: as §2
Acinetobacter sp. [27] = assay: Antimicrobial activity against Acinetobacter sp.3
Staphylococcus aureus [28] = assay: Antimicrobial activity against methicillin-resistant Staphylococcus aureus D1 after 24 hrs; in short: as §2
Acinetobacter sp. [29] = assay: Antimicrobial activity against Acinetobacter sp.4
Clostridioides difficile [30] = assay: Antimicrobial activity against Clostridium difficile Z162 after 48 hrs; in short: as §1
Staphylococcus aureus [31] = assay: Antimicrobial activity against Staphylococcus aureus ATCC 6538 after 24 hrs; conditions: ATCC 6538, 24 h; in short: as §2
Staphylococcus aureus [32] = assay: Antimicrobial activity against methicillin-sensitive Staphylococcus aureus A3 after 24 hrs; in short: as §2
Clostridioides difficile [33] = assay: Antimicrobial activity against Clostridium difficile Z163 after 48 hrs; in short: as §1
Staphylococcus aureus [34] = assay: Antimicrobial activity against epidemic methicillin-resistant Staphylococcus aureus 15 after 24 hrs; in short: as §2
[35] = test system: Staphylococcus epidermidis; assay: Antimicrobial activity against Staphylococcus epidermidis 4 after 24 hrs; in short: as §2
Clostridioides difficile [36] = assay: Antimicrobial activity against Clostridium difficile Z66 after 48 hrs; in short: as §1
Staphylococcus aureus [37] = assay: (§3) Antimicrobial activity against Staphylococcus aureus H1 after 24 hrs; in short: as §2
Staphylococcus aureus [38] = assay: Antimicrobial activity against Staphylococcus aureus V1 after 24 hrs; in short: as §2
Candida albicans [39] = assay: Antimicrobial activity against Candida albicans 1009116
[40] = test system: Staphylococcus epidermidis; assay: Antimicrobial activity against Staphylococcus epidermidis 11 after 24 hrs; in short: as §2
Candida albicans [41] = assay: Antimicrobial activity against Candida albicans 1013781
Clostridioides difficile [42] = assay: Antimicrobial activity against Clostridium difficile Z170 after 48 hrs; in short: as §1
[43] = test system: Staphylococcus epidermidis; assay: Antimicrobial activity against Staphylococcus epidermidis RP62A after 24 hrs; in short: as §2
Clostridioides difficile [44] = assay: Antimicrobial activity against Clostridium difficile Z167 after 48 hrs; in short: as §1
Cutibacterium acnes [45] = assay: Antimicrobial activity against Propionibacterium acnes D3 after 48 hrs; in short: as §2
Clostridioides difficile [46] = assay: Antimicrobial activity against Clostridium difficile Z171 after 48 hrs; in short: as §1
Candida albicans [47] = assay: Antimicrobial activity against Candida albicans 1012155
Acinetobacter sp. [48] = assay: Antimicrobial activity against Acinetobacter sp.1
[49] = test system: Staphylococcus epidermidis; assay: Antimicrobial activity against Staphylococcus epidermidis NCTC 11047 after 24 hrs; conditions: NCTC 11047, 24 h; in short: as §2
Candida albicans [50] = assay: Antimicrobial activity against Candida albicans 1015391
Staphylococcus aureus [51] = assay: Antimicrobial activity against methicillin-resistant Staphylococcus aureus B1 after 24 hrs; in short: as §2
Clostridioides difficile [52] = assay: Antimicrobial activity against Clostridium difficile Z160 after 48 hrs; in short: as §1
Acinetobacter sp. [53] = assay: Antimicrobial activity against Acinetobacter sp.2
Cutibacterium acnes [54] = assay: Antimicrobial activity against Propionibacterium acnes C5 after 48 hrs; in short: as §2
Cutibacterium acnes [55] = assay: Antimicrobial activity against Propionibacterium acnes D1 after 48 hrs; in short: as §2
Cutibacterium acnes [56] = assay: Antimicrobial activity against Propionibacterium acnes C1 after 24 hrs; in short: as §2
Clostridioides difficile [57] = assay: Antimicrobial activity against Clostridium difficile Z150 after 48 hrs; in short: as §1
[58] = test system: Staphylococcus epidermidis; assay: Antimicrobial activity against Staphylococcus epidermidis 8A after 24 hrs; in short: as §2
Clostridioides difficile [59] = assay: Antimicrobial activity against Clostridium difficile O27 after 48 hrs; in short: as §1
Staphylococcus aureus [60] = assay: Antimicrobial activity against methicillin-resistant Staphylococcus aureus A1 after 24 hrs; in short: as §2
Candida albicans [61] = assay: Antimicrobial activity against Candida albicans 1011377
Clostridioides difficile [62] = assay: Antimicrobial activity against Clostridium difficile Z168 after 48 hrs; in short: as §1
Staphylococcus aureus [63] = assay: Antimicrobial activity against methicillin-resistant Staphylococcus aureus E1 after 24 hrs; in short: as §2
Clostridioides difficile [64] = assay: Antimicrobial activity against Clostridium difficile Z164 after 48 hrs; in short: as §1
Clostridioides difficile [65] = assay: Antimicrobial activity against Clostridium difficile Z16 after 48 hrs; in short: as §1
Clostridioides difficile [66] = assay: Antimicrobial activity against Clostridium difficile Z251 after 48 hrs; in short: as §1
Clostridioides difficile [67] = assay: Antimicrobial activity against Clostridium difficile Z177 after 48 hrs; in short: as §1
Staphylococcus aureus [68] = assay: Antimicrobial activity against Staphylococcus aureus K1 after 24 hrs; in short: as §2
Clostridioides difficile [69] = assay: Antimicrobial activity against Clostridium difficile Z158 after 48 hrs; in short: as §1
Staphylococcus aureus [70] = assay: as §3; in short: as §2; remark: listed apart in the source
Clostridioides difficile [71] = assay: Antimicrobial activity against Clostridium difficile Z1568 after 48 hrs; in short: as §1
Staphylococcus aureus [72] = assay: Antimicrobial activity against methicillin-resistant Staphylococcus aureus C3 after 24 hrs; in short: as §2
Cutibacterium acnes [73] = assay: Antimicrobial activity against Propionibacterium acnes B5 after 48 hrs; in short: as §1
Cutibacterium acnes [74] = assay: Antimicrobial activity against Propionibacterium acnes B3 after 24 hrs
[75] = test system: Staphylococcus epidermidis; assay: Antimicrobial activity against Staphylococcus epidermidis 3 after 24 hrs; in short: as §2
Clostridioides difficile [76] = assay: Antimicrobial activity against Clostridium difficile Z387 after 48 hrs; in short: as §1
Clostridioides difficile [77] = assay: Antimicrobial activity against Clostridium difficile Z21 after 48 hrs; in short: as §1
Clostridioides difficile [78] = assay: Antimicrobial activity against Clostridium difficile Z1591 after 48 hrs; in short: as §1

Measured: MIC

CCNC(=S)N/N=C/C=C/c1ccc([N+](=O)[O-])o1
16 µg/mL: Staphylococcus aureus [37] | Clostridioides difficile [76] | Clostridioides difficile [77]
0.125 µg/mL: Clostridioides difficile [30]
4 µg/mL: Clostridioides difficile [1] | [3] | Staphylococcus aureus [10] | Staphylococcus aureus [12] | Staphylococcus aureus [13] | Clostridioides difficile [21] | Staphylococcus aureus [22] | Clostridioides difficile [25] | Cutibacterium acnes [26] | Staphylococcus aureus [28] | Staphylococcus aureus [31] | Staphylococcus aureus [32] | Staphylococcus aureus [34] | [35] | Clostridioides difficile [36] | [43] | Cutibacterium acnes [45] | [49] | Staphylococcus aureus [51] | Cutibacterium acnes [55] | Clostridioides difficile [57] | Staphylococcus aureus [63] | Staphylococcus aureus [68] | Staphylococcus aureus [72]
32 µg/mL: Cutibacterium acnes [54]
1 µg/mL: Clostridioides difficile [8] | [15] | Clostridioides difficile [23] | [40] | Clostridioides difficile [64] | Clostridioides difficile [66] | Clostridioides difficile [71] | Clostridioides difficile [78]
64 µg/mL: Staphylococcus aureus [70]
0.5 µg/mL: Clostridioides difficile [2] | Clostridioides difficile [7] | Clostridioides difficile [19]
2 µg/mL: Clostridioides difficile [4] | [6] | Clostridioides difficile [9] | Clostridioides difficile [11] | Cutibacterium acnes [16] | Clostridioides difficile [17] | Clostridioides difficile [18] | Staphylococcus aureus [20] | Clostridioides difficile [33] | Staphylococcus aureus [38] | Clostridioides difficile [42] | Clostridioides difficile [44] | Clostridioides difficile [46] | [58] | Staphylococcus aureus [60] | Clostridioides difficile [62] | Clostridioides difficile [67] | Clostridioides difficile [69] | [75]
8 µg/mL: Clostridioides difficile [5] | Clostridioides difficile [24] | Clostridioides difficile [52] | Cutibacterium acnes [56] | Clostridioides difficile [59] | Clostridioides difficile [65] | Cutibacterium acnes [73] | Cutibacterium acnes [74]
128 µg/mL: Acinetobacter sp. [14] | Acinetobacter sp. [27] | Acinetobacter sp. [29] | Candida albicans [39] | Candida albicans [41] | Candida albicans [47] | Acinetobacter sp. [48] | Candida albicans [50] | Acinetobacter sp. [53] | Candida albicans [61]
